Experimental data: ChEMBL document CHEMBL1255410, “Activity of the investigational fluoroquinolone finafloxacin against ciprofloxacin-sensitive and -resistant Acinetobacter baumannii isolates” (2010)
Converted amounts (≈) assume the structure as drawn.

Assays:
Type in all cases: functional
Acinetobacter baumannii [1] = assay: Antimicrobial activity against Acinetobacter baumannii isolate 36 harboring GyrA Ser83-Leu mutation at pH 7.2
Method in brief: (§1)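 Agar dilution MIC on Mueller-Hinton agar. For the acidic condition, HCl was added to bring the agar to pH 5.8 before pouring the antibiotic plates, and the pH was checked after the agar set. The standard condition was pH 7.2. Both drugs' plates were made the same day from fresh medium, and MICs were read at the same time.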

Acinetobacter baumannii [2] = assay: Antimicrobial activity against Acinetobacter baumannii isolate 52 harboring GyrA Ser83-Leu and ParC Ser80-Leu mutation at pH 5.8; method in brief: as §1
Acinetobacter baumannii [3] = assay: Antimicrobial activity against Acinetobacter baumannii isolate 24 harboring GyrA Ser83-Leu mutation at pH 7.2
Method in brief: (§2)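 MIC by agar dilution on Mueller-Hinton agar under standard conditions (pH 7.2), against isolates with characterized gyrA/parC genes. Agar pH was checked after solidifying. Plates for both drugs were prepared the same day from freshly made media, and MICs were determined simultaneously with the pH 5.8 set.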

Acinetobacter baumannii [4] = assay: Antimicrobial activity against Acinetobacter baumannii isolate 61 harboring GyrA Ser83-Leu and ParC Ser80-Leu mutation at pH 5.8
Method in brief: (§3)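 Agar dilution MIC on Mueller-Hinton agar acidified to pH 5.8 with HCl before the antibiotic-containing plates were poured. Agar pH was checked after solidifying. Plates were made the same day from fresh medium. Both fluoroquinolones were tested simultaneously against A. baumannii isolates with characterized gyrA/parC genes. MICs are in μg/ml.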

Acinetobacter baumannii [5] = assay: Antimicrobial activity against Acinetobacter baumannii isolate 11 at pH 7.2; method in brief: as §2
Acinetobacter baumannii [6] = assay: Antimicrobial activity against Acinetobacter baumannii isolate 6 at pH 5.8; method in brief: as §3
Acinetobacter baumannii [7] = assay: Antimicrobial activity against Acinetobacter baumannii isolate 16 at pH 5.8
Method in brief: (§4)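 MIC by agar dilution on Mueller-Hinton agar acidified to pH 5.8 with HCl before antibiotic-containing plates were poured. Agar pH was rechecked once the agar had solidified. Isolates had characterized gyrA/parC genes. Plates for both drugs were made the same day from fresh media, and MICs were read in parallel with the standard-pH set.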

Acinetobacter baumannii [8] = assay: Antimicrobial activity against Acinetobacter baumannii isolate 61 harboring GyrA Ser83-Leu and ParC Ser80-Leu mutation at pH 7.2
Method in brief: (§5)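 Agar dilution MIC on Mueller-Hinton agar under standard conditions (pH 7.2). Antibiotic-containing plates were made the same day from freshly prepared medium. Agar pH was checked after solidifying. Both fluoroquinolones were tested simultaneously against A. baumannii isolates with characterized gyrA/parC genes. MICs are in μg/ml.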

Acinetobacter baumannii [9] = assay: Antimicrobial activity against Acinetobacter baumannii isolate 59 harboring GyrA Ser83-Leu and ParC Glu84-Lys mutation at pH 5.8; method in brief: as §3
Acinetobacter baumannii [10] = assay: Antimicrobial activity against Acinetobacter baumannii isolate 21 harboring GyrA Ser83-Leu mutation at pH 7.2; method in brief: as §2
Acinetobacter baumannii [11] = assay: Antimicrobial activity against Acinetobacter baumannii isolate 37 harboring GyrA Ser83-Leu mutation at pH 7.2; method in brief: as §1
Acinetobacter baumannii [12] = assay: Antimicrobial activity against adeB overexpressing Acinetobacter baumannii isolate 68 harboring GyrA Ser83-Leu and ParC Ser80-Leu mutation at pH 5.8; method in brief: as §3
Acinetobacter baumannii [13] = assay: Antimicrobial activity against Acinetobacter baumannii isolate 5 at pH 5.8; method in brief: as §1
Acinetobacter baumannii [14] = assay: Antimicrobial activity against Acinetobacter baumannii isolate 50 harboring GyrA Ser83-Leu and ParC Ser80-Leu mutation at pH 7.2; method in brief: as §1
Acinetobacter baumannii [15] = assay: Antimicrobial activity against Acinetobacter baumannii isolate 55 harboring GyrA Ser83-Leu and ParC Ser80-Leu mutation at pH 5.8; method in brief: as §1
Acinetobacter baumannii [16] = assay: Antimicrobial activity against Acinetobacter baumannii isolate 14 at pH 7.2; method in brief: as §2
Acinetobacter baumannii [17] = assay: Antimicrobial activity against Acinetobacter baumannii isolate 48 harboring GyrA Ser83-Leu and ParC Ser80-Leu mutation at pH 5.8; method in brief: as §1
Acinetobacter baumannii [18] = assay: Antimicrobial activity against Acinetobacter baumannii isolate 12 at pH 5.8; method in brief: as §4
Acinetobacter baumannii [19] = assay: Antimicrobial activity against Acinetobacter baumannii isolate 48 harboring GyrA Ser83-Leu and ParC Ser80-Leu mutation at pH 7.2; method in brief: as §1
Acinetobacter baumannii [20] = assay: Antimicrobial activity against adeB overexpressing Acinetobacter baumannii isolate 67 harboring GyrA Ser83-Leu and ParC Ser80-Leu mutation at pH 5.8; method in brief: as §3
Acinetobacter baumannii [21] = assay: Antimicrobial activity against Acinetobacter baumannii isolate 8 at pH 7.2; method in brief: as §5
Acinetobacter baumannii [22] = assay: Antimicrobial activity against Acinetobacter baumannii isolate 29 harboring GyrA Ser83-Leu mutation at pH 7.2; method in brief: as §2
Acinetobacter baumannii [23] = assay: Antimicrobial activity against Acinetobacter baumannii isolate 24 harboring GyrA Ser83-Leu mutation at pH 5.8; method in brief: as §4
Acinetobacter baumannii [24] = assay: Antimicrobial activity against Acinetobacter baumannii isolate 31 harboring GyrA Ser83-Leu mutation at pH 5.8; method in brief: as §4
Acinetobacter baumannii [25] = assay: Antimicrobial activity against Acinetobacter baumannii isolate 42 harboring GyrA Ser83-Leu mutation at pH 7.2; method in brief: as §1
Acinetobacter baumannii [26] = assay: Antimicrobial activity against Acinetobacter baumannii isolate 23 harboring GyrA Glu87-Gly mutation at pH 5.8; method in brief: as §4
Acinetobacter baumannii [27] = assay: Antimicrobial activity against Acinetobacter baumannii isolate 51 harboring GyrA Ser83-Leu and ParC Ser80-Leu mutation at pH 7.2; method in brief: as §1
Acinetobacter baumannii [28] = assay: Antimicrobial activity against Acinetobacter baumannii isolate 26 harboring GyrA Ser83-Leu mutation at pH 5.8; method in brief: as §4
Acinetobacter baumannii [29] = assay: Antimicrobial activity against adeB overexpressing Acinetobacter baumannii isolate 67 harboring GyrA Ser83-Leu and ParC Ser80-Leu mutation at pH 7.2; method in brief: as §5
Acinetobacter baumannii [30] = assay: Antimicrobial activity against Acinetobacter baumannii isolate 2 at pH 7.2; method in brief: as §2
Acinetobacter baumannii [31] = assay: Antimicrobial activity against Acinetobacter baumannii isolate 38 harboring GyrA Ser83-Leu mutation at pH 5.8; method in brief: as §1
Acinetobacter baumannii [32] = assay: Antimicrobial activity against Acinetobacter baumannii isolate 32 harboring GyrA Ser83-Leu mutation at pH 7.2; method in brief: as §1
Acinetobacter baumannii [33] = assay: Antimicrobial activity against Acinetobacter baumannii isolate 41 harboring GyrA Ser83-Leu mutation at pH 5.8; method in brief: as §1
Acinetobacter baumannii [34] = assay: Antimicrobial activity against Acinetobacter baumannii isolate 58 harboring GyrA Ser83-Leu and ParC Ser80-Leu mutation at pH 5.8; method in brief: as §3
Acinetobacter baumannii [35] = assay: Antimicrobial activity against Acinetobacter baumannii isolate 9 at pH 7.2; method in brief: as §5
Acinetobacter baumannii [36] = assay: Antimicrobial activity against Acinetobacter baumannii isolate 17 at pH 5.8; method in brief: as §4
Acinetobacter baumannii [37] = assay: Antimicrobial activity against Acinetobacter baumannii isolate 34 harboring GyrA Ser83-Leu mutation at pH 7.2; method in brief: as §1
Acinetobacter baumannii [38] = assay: Antimicrobial activity against Acinetobacter baumannii isolate 33 harboring GyrA Ser83-Leu mutation at pH 7.2; method in brief: as §1
Acinetobacter baumannii [39] = assay: Antimicrobial activity against Acinetobacter baumannii isolate 65 harboring GyrA Ser83-Leu and ParC Ser80-Leu mutation at pH 5.8; method in brief: as §3
Acinetobacter baumannii [40] = assay: Antimicrobial activity against Acinetobacter baumannii isolate 18 at pH 5.8; method in brief: as §4
Acinetobacter baumannii [41] = assay: Antimicrobial activity against Acinetobacter baumannii isolate 60 harboring GyrA Ser83-Leu and ParC Ser80-Leu mutation at pH 7.2; method in brief: as §5

O=C(O)c1cn(C2CC2)c2cc(N3CCNCC3)c(F)cc2c1=O [CIPROFLOXACIN]
MIC (Acinetobacter baumannii [1]): 16 µg/mL (≈ 48.3 µM)
MIC (Acinetobacter baumannii [2]): > 128 µg/mL
MIC (Acinetobacter baumannii [3]): 4 µg/mL (≈ 12.1 µM)
MIC (Acinetobacter baumannii [4]): > 128 µg/mL
MIC (Acinetobacter baumannii [5]): 0.25 µg/mL (≈ 0.754 µM)
MIC (Acinetobacter baumannii [6]): 2 µg/mL (≈ 6.04 µM)
MIC (Acinetobacter baumannii [7]): 4 µg/mL (≈ 12.1 µM)
MIC (Acinetobacter baumannii [8]): 128 µg/mL (≈ 386 µM)
MIC (Acinetobacter baumannii [9]): > 128 µg/mL
MIC (Acinetobacter baumannii [10]): 4 µg/mL (≈ 12.1 µM)
MIC (Acinetobacter baumannii [11]): 16 µg/mL (≈ 48.3 µM)
MIC (Acinetobacter baumannii [12]): > 128 µg/mL
MIC (Acinetobacter baumannii [13]): 2 µg/mL (≈ 6.04 µM)
MIC (Acinetobacter baumannii [14]): 128 µg/mL (≈ 386 µM)
MIC (Acinetobacter baumannii [15]): > 128 µg/mL
MIC (Acinetobacter baumannii [16]): 0.5 µg/mL (≈ 1.51 µM)
MIC (Acinetobacter baumannii [17]): > 128 µg/mL
MIC (Acinetobacter baumannii [18]): 2 µg/mL (≈ 6.04 µM)
MIC (Acinetobacter baumannii [19]): 128 µg/mL (≈ 386 µM)
MIC (Acinetobacter baumannii [20]): > 128 µg/mL
MIC (Acinetobacter baumannii [21]): 0.25 µg/mL (≈ 0.754 µM)
MIC (Acinetobacter baumannii [22]): 4 µg/mL (≈ 12.1 µM)
MIC (Acinetobacter baumannii [23]): 32 µg/mL (≈ 96.6 µM)
MIC (Acinetobacter baumannii [24]): 32 µg/mL (≈ 96.6 µM)
MIC (Acinetobacter baumannii [25]): 16 µg/mL (≈ 48.3 µM)
MIC (Acinetobacter baumannii [26]): 32 µg/mL (≈ 96.6 µM)
MIC (Acinetobacter baumannii [27]): 128 µg/mL (≈ 386 µM)
MIC (Acinetobacter baumannii [28]): 32 µg/mL (≈ 96.6 µM)
MIC (Acinetobacter baumannii [29]): > 128 µg/mL
MIC (Acinetobacter baumannii [30]): 0.06 µg/mL (≈ 0.181 µM)
MIC (Acinetobacter baumannii [31]): 128 µg/mL (≈ 386 µM)
MIC (Acinetobacter baumannii [32]): 16 µg/mL (≈ 48.3 µM)
MIC (Acinetobacter baumannii [33]): > 128 µg/mL
MIC (Acinetobacter baumannii [34]): > 128 µg/mL
MIC (Acinetobacter baumannii [35]): 0.25 µg/mL (≈ 0.754 µM)
MIC (Acinetobacter baumannii [36]): 4 µg/mL (≈ 12.1 µM)
MIC (Acinetobacter baumannii [37]): 8 µg/mL (≈ 24.1 µM)
MIC (Acinetobacter baumannii [38]): 8 µg/mL (≈ 24.1 µM)
MIC (Acinetobacter baumannii [39]): > 128 µg/mL
MIC (Acinetobacter baumannii [40]): 8 µg/mL (≈ 24.1 µM)
MIC (Acinetobacter baumannii [41]): 128 µg/mL (≈ 386 µM)
